According to article PMC9382226 (Inorganic chemistry, 2022):
“Also recorded” adds a separate entry of the source.

Experiments:
mice = assay: Ex vivo biodistribution of uranium in mice by ICP-MS; settings: for stability of the uranium complex in vivo: biodistribution, label is the ligand of the complex; for uranium uptake in bone (tibia) / clearance from blood / uranium in soft organs (lung, liver, kidney, spleen): 4 mg/kg intravenous injection, ICP-MS; for uranium uptake in bone (tibia): 30 min, 2 h and 24 h
[1] = format: binding; settings: [UO2^2+]tot = 10^−6 M, [L]tot = 10^−5 M, 25 °C, I = 0.1 M KCl
[2] = format: binding; settings: for k2 (pH 7.4), second-order rate constant for complexation of UO2^2+: TRIS buffer pH 7.4, 25 °C; for k2 (pH 5), second-order rate constant for complexation of UO2^2+: aqueous citrate buffer pH 5, 25 °C
[3] = Ligand protonation constants by potentiometric titration; format: physicochemical; settings: 25 °C, I = 0.1 M KCl
[4] = Ligand protonation constants by semi-batch spectrophotometric titration; format: physicochemical; settings: 25 °C, I = 0.1 M KCl
Method in brief: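 Semi-batch spectrophotometric titration of test ligands (those not titrated potentiometrically) at 25 °C, ionic strength 0.1 M with KCl as supporting electrolyte; protonation constants fitted from the titration data; uncertainty given as standard deviation of the last digit.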

[5] = Initial pH potentiometric experiments with UO2^2+; format: binding; settings: lowest electrode-calibrated pH value of 2.4
[6] = Kinetic stability challenge with hydroxyapatite; format: physicochemical; settings: 2000 equiv. HAP, 0.1 M TRIS, 37 °C, arsenazo III indicator
[7] = Aqueous solubility of the complexes; format: physicochemical; settings: in words

SMILES | stability of the uranium complex in vivo (mice) | pUO2 (pH 7.4) = −log[UO2^2+]free [1] | k2 (pH 7.4), second-order rate constant for complexation of UO2^2+ [2] [M^−1 s^−1] | k2 (pH 5), second-order rate constant for complexation of UO2^2+ [2] [M^−1 s^−1] | uranium uptake in bone (tibia) (mice) | clearance from blood (mice) | uranium in soft organs (lung, liver, kidney, spleen) (mice) | further results
O=C(O)c1cccc(CNC2CCCCC2NCc2cccc(C(=O)O)n2)n1 (stereo not drawn) [H2CHXdedpa] | stable in vivo | 17.72 | 1190 ± 150 | 1320 ± 140 |  |  |  | pKa1 [3]: 9.39(2); pKa2 [3]: 6.43(6); pKa3 [3]: 3.15(6); pKa4 [3]: 2.40(8)
Oc1cccc2ccc(CNC3CCCCC3NCc3ccc4cccc(O)c4n3)nc12 (stereo not drawn) [H2CHXhox] |  | 19.98 | 2850 ± 380 | 140 ± 5 |  |  |  | pKa1 [4]: 10.95(9); pKa2 [4]: 10.18(2); pKa3 [4]: 8.72(7); pKa4 [4]: 5.37(2)
O=C(O)c1cccc(CNCCNCc2cccc(C(=O)O)n2)n1 [H2dedpa] | stable in vivo | 17.46 | 450 ± 40 | 420 ± 28 |  |  |  | free UO2^2+ present [5]: < 5%; pKa1 [3]: 8.95(3); pKa2 [3]: 6.32(6); pKa3 [3]: 3.15(6); pKa4 [3]: 2.28(7)
Oc1cccc2ccc(CNCCNCc3ccc4cccc(O)c4n3)nc12 [H2hox] | stable in vivo | 19.80 | 3420 ± 340 | 73 ± 5 |  |  |  | pKa1 [4]: 11.0(1); pKa2 [4]: 10.10(8); pKa3 [4]: 8.63(5); pKa4 [4]: 6.1(3)
O.O.O.O.O.O.O=[N+]([O-])O.O=[N+]([O-])O.[O]=[U]=[O] [UO2(NO3)2·6H2O] |  |  |  |  |  |  |  | original uranium remaining in solution with HAP ([6]; after 12 h): 10%; uranium remaining in solution with HAP ([6]; by 120 h): undetectable
O=C([O-])c1cccc(CNC2CCCCC2NCc2cccc(C(=O)[O-])n2)n1.[O]=[U+2]=[O] (stereo not drawn) [[UO2(CHXdedpa)]] |  |  |  |  | minimal uptake in the bone | rapidly cleared from the blood | low but detectable values of uranium were found in the lung, liver and kidney | 
[O-]c1cccc2ccc(CNC3CCCCC3NCc3ccc4cccc([O-])c4n3)nc12.[O]=[U+2]=[O] (stereo not drawn) [[UO2(CHXhox)]] |  |  |  |  |  |  |  | aqueous solubility [7]: low solubility in water; also recorded: poor aqueous solubility; lethality upon injection (mice; intravenous injection): precipitation in the circulatory system upon injection causing lethality
O=C([O-])c1cccc(CNCCNCc2cccc(C(=O)[O-])n2)n1.[O]=[U+2]=[O] [[UO2(dedpa)]] |  |  |  |  | minimal uptake in the bone | rapidly cleared from the blood | low but detectable values of uranium were found in the lung, liver and kidney | 
[O-]c1cccc2ccc(CNCCNCc3ccc4cccc([O-])c4n3)nc12.[O]=[U+2]=[O] [[UO2(hox)]] |  |  |  |  | minimal uptake in the bone | rapidly cleared from the blood | significant accumulation of uranium in the lungs | 
